Measured values published in ChEMBL document CHEMBL5724801, “EUbOPEN Chemogenomics Library - Multiplex” (2024).
Where “and” joins values, the source holds several entries; their conditions need not be identical. Equal values may be shown once.

Tested on: U2OS
Assay: Multiplex assay against U2OS
Assay type: toxicity, cell-based
Details: human
Method in brief: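 Hoechst33342, BioTracker Green Microtubule Cytoskeleton Dye, MitoTracker Red and Annexin V Alexa Fluor 680 were added to live cells at seeding, and imaging on a CQ1 microscope at 37°C and 5% CO2 followed compound addition. Gating by CellPathfinder machine learning separated cells into Hoechst high-intensity objects or normal cells, then normal cells into healthy, pyknosed or fragmented nuclei, then pyknosed cells into mitotic or apoptotic. Per cents of healthy-nucleus cells are reported for the tubulin, mitochondrial-mass and membrane-permeability phenotypes.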

[1] = 12 h, 1 µM, compound concentration 1 uM
[2] = 12 h, 10 µM, compound concentration 10 uM
[3] = 24 h, 1 µM, compound concentration 1 uM
[4] = 24 h, 10 µM, compound concentration 10 uM
[5] = 48 h, 1 µM, compound concentration 1 uM
[6] = 48 h, 10 µM, compound concentration 10 uM

In the case of `C=C(C)[C@H]1CN[C@H](C(=O)O)[C@H]1CC(=O)O` [KAINIC ACID], the “Population Apoptotic (%)” value [1] is reported as 30.91% and 58.82%, the “Population Fragmented Nuclei (%)” value [1] is reported as 1.23% and 1.12% and the “Population Healthy Nuclei (%)” value [1] is reported as 87.5% and 89.39%. For the same molecule, the “Population Hoechst High Intensity Objects (%)” value [1] was 0%, the “Population Membrane Permeable-Phenotype (%)” value [1] was 1.41% and 1.88% and the “Population Mitochondria Different-Phenotype (%)” value [1] was 0.23% and 4.38%. The “Population Mitotic Cells (%)” value [1] was 69.09% and 41.18%, the “Population Normal (%)” value [1] was 100% and the “Population Pyknosed Nuclei (%)” value [1] was 11.27% and 9.5%. The “Population Tubulin-Different-Phenotype (%)” value [1] was 0.7% and 0.62%, the “Total Cell Count” value [1] was 488 and 179 and the “Population Apoptotic (%)” value [2] was 57.14% and 30.77%. For the same molecule, the “Population Fragmented Nuclei (%)” value [2] was 0.95% and 4.3%, the “Population Healthy Nuclei (%)” value [2] was 89.13% and 81.72% and the “Population Hoechst High Intensity Objects (%)” value [2] was 0%. For the same molecule, the “Population Membrane Permeable-Phenotype (%)” value [2] was 0.27% and 3.29%, the “Population Mitochondria Different-Phenotype (%)” value [2] was 0.27% and 4.61% and the “Population Mitotic Cells (%)” value [2] was 42.86% and 69.23%. For the same molecule, the “Population Normal (%)” value [2] was 100%, the “Population Pyknosed Nuclei (%)” value [2] was 9.93% and 13.98% and the “Population Tubulin-Different-Phenotype (%)” value [2] was 0.53% and 0%. The “Total Cell Count” value [2] was 423 and 186, the “Population Apoptotic (%)” value [3] was 37.88% and 41.38% and the “Population Fragmented Nuclei (%)” value [3] was 1.93% and 1.32%. The “Population Healthy Nuclei (%)” value [3] was 88.3% and 85.96%, the “Population Hoechst High Intensity Objects (%)” value [3] was 0% and the “Population Membrane Permeable-Phenotype (%)” value [3] was 0.84% and 3.06%. The “Population Mitochondria Different-Phenotype (%)” value [3] was 0.17% and 5.61%, the “Population Mitotic Cells (%)” value [3] was 62.12% and 58.62% and the “Population Normal (%)” value [3] was 100%. The “Population Pyknosed Nuclei (%)” value [3] was 9.78% and 12.72%, the “Population Tubulin-Different-Phenotype (%)” value [3] was 0.5% and 0.51% and the “Total Cell Count” value [3] was 675 and 228. The “Population Apoptotic (%)” value [4] was 43.86% and 44.44%, the “Population Fragmented Nuclei (%)” value [4] was 0.5% and 1.63% and the “Population Healthy Nuclei (%)” value [4] was 90.02% and 91.02%. For the same molecule, the “Population Hoechst High Intensity Objects (%)” value [4] was 0%, the “Population Membrane Permeable-Phenotype (%)” value [4] was 0.37% and 1.79% and the “Population Mitochondria Different-Phenotype (%)” value [4] was 0% and 2.69%. The “Population Mitotic Cells (%)” value [4] was 56.14% and 55.56%, the “Population Normal (%)” value [4] was 100% and the “Population Pyknosed Nuclei (%)” value [4] was 9.48% and 7.35%. For the same molecule, the “Population Tubulin-Different-Phenotype (%)” value [4] was 0.92% and 0.9%, the “Total Cell Count” value [4] was 601 and 245 and the “Population Apoptotic (%)” value [5] was 36.05% and 33.33%. For the same molecule, the “Population Fragmented Nuclei (%)” value [5] was 2.72% and 1.63%, the “Population Healthy Nuclei (%)” value [5] was 90.38% and 86.14% and the “Population Hoechst High Intensity Objects (%)” value [5] was 0%. For the same molecule, the “Population Membrane Permeable-Phenotype (%)” value [5] was 0.98% and 1.89%, the “Population Mitochondria Different-Phenotype (%)” value [5] was 0.44% and 1.89% and the “Population Mitotic Cells (%)” value [5] was 63.95% and 66.67%. The “Population Normal (%)” value [5] was 100%, the “Population Pyknosed Nuclei (%)” value [5] was 6.89% and 12.23% and the “Population Tubulin-Different-Phenotype (%)” value [5] was 0.62% and 0.95%. The “Population Apoptotic (%)” value [6] was 44.57% and 57.89%, the “Population Fragmented Nuclei (%)” value [6] was 3.7% and 0.47% and the “Population Healthy Nuclei (%)” value [6] was 88.18% and 90.59%. For the same molecule, the “Population Hoechst High Intensity Objects (%)” value [6] was 0%, the “Population Membrane Permeable-Phenotype (%)” value [6] was 0.8% and 2.08% and the “Population Mitochondria Different-Phenotype (%)” value [6] was 0.2% and 2.08%. The “Population Mitotic Cells (%)” value [6] was 55.43% and 42.11%, the “Population Normal (%)” value [6] was 100% and the “Population Pyknosed Nuclei (%)” value [6] was 8.11% and 8.94%. The “Population Tubulin-Different-Phenotype (%)” value [6] was 0.7% and 1.3% and the “Total Cell Count” value [6] was 1134 and 425.
In the case of `CCCCCCNC(=O)Nc1ccc(S(=O)(=O)Nc2ccc(CCNC[C@H](O)COc3ccc(O)cc3)cc2)cc1` [L-755507], the “Population Apoptotic (%)” value [1] is reported as 86% and 100%, the “Population Fragmented Nuclei (%)” value [1] is reported as 22% and 18% and the “Population Healthy Nuclei (%)” value [1] is reported as 67% and 75%. The “Population Hoechst High Intensity Objects (%)” value [1] was 4% and 0%, the “Population Membrane Permeable-Phenotype (%)” value [1] was 4% and 10% and the “Population Mitochondria Different-Phenotype (%)” value [1] was 4% and 1%. The “Population Mitotic Cells (%)” value [1] was 13% and 0%, the “Population Normal (%)” value [1] was 95% and 99% and the “Population Pyknosed Nuclei (%)” value [1] was 9% and 5%. The “Population Tubulin-Different-Phenotype (%)” value [1] was 4% and 5%, the “Total Cell Count” value [1] was 231 and 120 and the “Population Apoptotic (%)” value [2] was 60% and 72%. The “Population Fragmented Nuclei (%)” value [2] was 31% and 19%, the “Population Healthy Nuclei (%)” value [2] was 59% and 72% and the “Population Hoechst High Intensity Objects (%)” value [2] was 3% and 2%. The “Population Membrane Permeable-Phenotype (%)” value [2] was 13% and 19%, the “Population Mitochondria Different-Phenotype (%)” value [2] was 11% and 15% and the “Population Mitotic Cells (%)” value [2] was 40% and 27%. For the same molecule, the “Population Normal (%)” value [2] was 96% and 97%, the “Population Pyknosed Nuclei (%)” value [2] was 9% and 8% and the “Population Tubulin-Different-Phenotype (%)” value [2] was 10% and 15%. For the same molecule, the “Total Cell Count” value [2] was 282 and 140, the “Population Apoptotic (%)” value [3] was 83% and 92% and the “Population Fragmented Nuclei (%)” value [3] was 22% and 23%. For the same molecule, the “Population Healthy Nuclei (%)” value [3] was 66% and 67%, the “Population Hoechst High Intensity Objects (%)” value [3] was 4% and 2% and the “Population Membrane Permeable-Phenotype (%)” value [3] was 5% and 11%. For the same molecule, the “Population Mitochondria Different-Phenotype (%)” value [3] was 5% and 1%, the “Population Mitotic Cells (%)” value [3] was 16% and 7% and the “Population Normal (%)” value [3] was 95% and 97%. The “Population Pyknosed Nuclei (%)” value [3] was 11% and 9%, the “Population Tubulin-Different-Phenotype (%)” value [3] was 3% and 5% and the “Total Cell Count” value [3] was 285 and 143. The “Population Apoptotic (%)” value [4] was 85% and 88%, the “Population Fragmented Nuclei (%)” value [4] was 25% and 14% and the “Population Healthy Nuclei (%)” value [4] was 65% and 79%. For the same molecule, the “Population Hoechst High Intensity Objects (%)” value [4] was 2%, the “Population Membrane Permeable-Phenotype (%)” value [4] was 7% and 9% and the “Population Mitochondria Different-Phenotype (%)” value [4] was 4% and 5%. The “Population Mitotic Cells (%)” value [4] was 14% and 11%, the “Population Normal (%)” value [4] was 97% and the “Population Pyknosed Nuclei (%)” value [4] was 9% and 6%. For the same molecule, the “Population Tubulin-Different-Phenotype (%)” value [4] was 3% and 6%, the “Total Cell Count” value [4] was 307 and 149 and the “Population Apoptotic (%)” value [5] was 78% and 91%. The “Population Fragmented Nuclei (%)” value [5] was 14% and 26%, the “Population Healthy Nuclei (%)” value [5] was 74% and 61% and the “Population Hoechst High Intensity Objects (%)” value [5] was 1% and 4%. The “Population Membrane Permeable-Phenotype (%)” value [5] was 6% and 12%, the “Population Mitochondria Different-Phenotype (%)” value [5] was 3% and 5% and the “Population Mitotic Cells (%)” value [5] was 21% and 8%. For the same molecule, the “Population Normal (%)” value [5] was 98% and 95%, the “Population Pyknosed Nuclei (%)” value [5] was 11% and 12% and the “Population Tubulin-Different-Phenotype (%)” value [5] was 3% and 6%. The “Total Cell Count” value [5] was 422 and 188, the “Population Apoptotic (%)” value [6] was 80% and 94% and the “Population Fragmented Nuclei (%)” value [6] was 19% and 13%. For the same molecule, the “Population Healthy Nuclei (%)” value [6] was 70% and 78%, the “Population Hoechst High Intensity Objects (%)” value [6] was 2% and 1% and the “Population Membrane Permeable-Phenotype (%)” value [6] was 7%. For the same molecule, the “Population Mitochondria Different-Phenotype (%)” value [6] was 2% and 3%, the “Population Normal (%)” value [6] was 97% and 98% and the “Population Pyknosed Nuclei (%)” value [6] was 9% and 7%. For the same molecule, the “Population Tubulin-Different-Phenotype (%)” value [6] was 4% and 6% and the “Total Cell Count” value [6] was 419 and 242.
